Calls of active or inactive are those of the source. The calls are words filed in the database; no cut-off is given here.
Key:
[1] = molecular target: Eukaryotic translation initiation factor 4E (Homo sapiens) (UniProt P06730); assay: Inhibition of eIF4E binding to m7GMP in immobilized resin with HEK293 lysate at 500 uM by western blot analysis based competitive binding assay; type: subcellular
How it was run: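 Cap pull-down is carried out on m7GMP agarose. HEK293 lysate is freeze-thawed thrice and cleared at 20,000 × g, and 350 μg protein is loaded for 2 h at 4 °C. After washes, the resin is incubated overnight with 500 μM compound in Buffer A (50 mM HEPES-KOH pH 7.5, 150 mM KCl). eIF4E remaining on the resin is read by anti-eIF4E western blot. m7GMP is the positive control and DMSO the negative control.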

[2] = molecular target: Eukaryotic translation initiation factor 4E (Homo sapiens) (UniProt P06730); assay: Inhibition of eIF4E binding to m7GDP in immobilized resin with HEK293 lysate at 500 uM by western blot analysis based competitive binding assay; type: subcellular; conditions: time 12.0 hrs
How it was run: (§1)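 350 μg protein bound to m7GDP agarose for 2 h at 4 °C, washed, then exposed to compound in Buffer A overnight. Bound protein eluted in LDS buffer and probed with anti-eIF4E antibody. m7GDP is the positive control and DMSO the negative control.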

[3] = molecular target: T1, Protein cereblon/Eukaryotic translation initiation factor 4E (Homo sapiens) (UniProt P06730+Q96SW2); assay: Protac activity at E3-liagse/eIF4E in human MDA-MB-231 cells assessed as reduction in eIF4E protein level at 25 to 200 uM after 24 to 72 hrs; type: cell-based; conditions: dose 25-200 µM, time 24-72 hrs
How it was run: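 MDA-MB-231 cells are grown in RPMI-1640 with 10% FBS and 1 mM glutamine at 37 °C under 5% CO2. Cells are exposed to compound at 25–200 μM for 24–72 h, and eIF4E protein level is then assessed.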

[4] = molecular target: T1, Protein cereblon/Eukaryotic translation initiation factor 4E (Homo sapiens); assay: Protac activity at E3-ligase/eIF4E in human K562 cells assessed as intracellular eIF4E degradation by Western blot analysis; type: cell-based
[5] = molecular target: Eukaryotic translation initiation factor 4E (Homo sapiens) (UniProt P06730); assay: Inhibition of eIF4E binding to m7GDP in immobilized resin with HEK293 lysate by western blot analysis based competitive binding assay; type: subcellular; conditions: dose 50-500 µM; how it was run: as §1

T1 sequence (P06730 whole entry, looked up): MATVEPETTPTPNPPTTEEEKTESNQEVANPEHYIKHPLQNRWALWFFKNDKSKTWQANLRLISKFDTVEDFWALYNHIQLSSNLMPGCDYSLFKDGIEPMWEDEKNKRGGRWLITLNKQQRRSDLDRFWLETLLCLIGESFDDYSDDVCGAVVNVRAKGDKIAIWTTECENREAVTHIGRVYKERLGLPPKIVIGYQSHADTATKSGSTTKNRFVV
T1 sequence (Q96SW2 whole entry, looked up): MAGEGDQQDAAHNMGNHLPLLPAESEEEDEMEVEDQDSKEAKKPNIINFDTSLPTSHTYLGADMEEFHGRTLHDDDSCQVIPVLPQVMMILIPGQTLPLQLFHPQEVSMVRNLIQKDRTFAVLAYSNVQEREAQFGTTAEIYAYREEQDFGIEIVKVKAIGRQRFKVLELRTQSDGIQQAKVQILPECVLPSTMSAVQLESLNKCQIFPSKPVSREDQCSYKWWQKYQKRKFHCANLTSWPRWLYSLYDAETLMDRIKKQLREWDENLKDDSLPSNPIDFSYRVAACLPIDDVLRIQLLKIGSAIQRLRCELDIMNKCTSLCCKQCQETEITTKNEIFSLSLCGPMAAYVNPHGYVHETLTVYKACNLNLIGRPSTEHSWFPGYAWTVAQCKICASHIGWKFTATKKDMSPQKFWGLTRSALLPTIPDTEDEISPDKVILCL
Chain of Eukaryotic translation initiation factor 4E (Homo sapiens) (P06730 whole entry): as the sequence (P06730 whole entry, looked up) above

Row | Structure (SMILES) | inhibition [1] | inhibition [2] | Activity [3] | Activity [4] | inhibition [5]
1 | Nc1nc2c(ncn2[C@@H]2O[C@H](COP(=O)(O)NCCCCCC(=O)Nc3cccc4c3CN(C3CCC(=O)NC3=O)C4=O)[C@@H](O)[C@H]2O)c(=O)[nH]1 (stereo partly drawn) | inactive | – | – | – | –
2 | Nc1nc2c(c(=O)[nH]1)[n+](Cc1ccc(F)cc1)cn2[C@@H]1O[C@H](COP(=O)(O)OP(=O)(O)NCCCCCC(=O)Nc2cccc3c2CN(C2CCC(=O)NC2=O)C3=O)[C@@H](O)[C@H]1O (stereo partly drawn) | – | Active | inactive | – | –
3 | Nc1nc2c(c(=O)[nH]1)[n+](Cc1ccccc1)cn2[C@@H]1O[C@H](COP(=O)(O)NCCCCCC(=O)Nc2cccc3c2CN(C2CCC(=O)NC2=O)C3=O)[C@@H](O)[C@H]1O (stereo partly drawn) | inactive | – | – | – | –
4 | Nc1nc2c(ncn2[C@@H]2O[C@H](COP(=O)(O)OP(=O)(O)NCCOCCOCCOCCC(=O)Nc3cccc4c3CN(C3CCC(=O)NC3=O)C4=O)[C@@H](O)[C@H]2O)c(=O)[nH]1 (stereo partly drawn) | – | inactive | – | inactive | –
5 | Nc1nc2c(c(=O)[nH]1)[n+](Cc1ccc(F)cc1)cn2[C@@H]1O[C@H](COP(=O)(O)OP(=O)(O)NCCOCCOCCOCCC(=O)Nc2cccc3c2CN(C2CCC(=O)NC2=O)C3=O)[C@@H](O)[C@H]1O (stereo partly drawn) | – | Active | inactive | inactive | –
6 | Nc1nc2c(c(=O)[nH]1)[n+](Cc1ccccc1)cn2[C@@H]1O[C@H](COP(=O)(O)OP(=O)(O)NCCCCCC(=O)Nc2cccc3c2CN(C2CCC(=O)NC2=O)C3=O)[C@@H](O)[C@H]1O (stereo partly drawn) | – | Active | inactive | – | Dose-dependent effect
7 | Cc1ncsc1-c1ccc(CNC(=O)C2C[C@H](O)CN2C(=O)[C@@H](NC(=O)CCCCCNP(=O)(O)OP(=O)(O)OC[C@H]2O[C@@H](n3c[n+](Cc4ccc(F)cc4)c4c(=O)[nH]c(N)nc43)[C@H](O)[C@@H]2O)C(C)(C)C)cc1 (stereo partly drawn) | – | Active | inactive | inactive | –
8 | Nc1nc2c(ncn2[C@@H]2O[C@H](COP(=O)(O)OP(=O)(O)NCCOCCOCCOCCOCCOCCOCCOCCC(=O)Nc3cccc4c3CN(C3CCC(=O)NC3=O)C4=O)[C@@H](O)[C@H]2O)c(=O)[nH]1 (stereo partly drawn) | – | inactive | – | – | –

Next, values leading:

Row | inhibition [1] | inhibition [2] | Activity [3] | Activity [4] | inhibition [5] | Structure (SMILES)
9 | inactive | – | – | – | – | Nc1nc2c(c(=O)[nH]1)[n+](Cc1ccc(F)cc1)cn2[C@@H]1O[C@H](COS(=O)(=O)NC(=O)CCC(=O)NCCCCCC(=O)Nc2cccc3c2CN(C2CCC(=O)NC2=O)C3=O)[C@@H](O)[C@H]1O (stereo partly drawn)
10 | inactive | – | – | – | – | Nc1nc2c(ncn2[C@@H]2O[C@H](COS(=O)(=O)NC(=O)CCC(=O)NCCCCCC(=O)Nc3cccc4c3CN(C3CCC(=O)NC3=O)C4=O)[C@@H](O)[C@H]2O)c(=O)[nH]1 (stereo partly drawn)
11 | – | inactive | – | – | – | Nc1nc2c(ncn2[C@@H]2O[C@H](COP(=O)(O)OP(=O)(O)NCCCCCC(=O)Nc3cccc4c3CN(C3CCC(=O)NC3=O)C4=O)[C@@H](O)[C@H]2O)c(=O)[nH]1 (stereo partly drawn)
12 | – | Active | inactive | – | – | Nc1nc2c(c(=O)[nH]1)[n+](Cc1ccc(F)cc1)cn2[C@@H]1O[C@H](COP(=O)(O)OP(=O)(O)NCCOCCOCCOCCOCCOCCOCCOCCC(=O)Nc2cccc3c2CN(C2CCC(=O)NC2=O)C3=O)[C@@H](O)[C@H]1O (stereo partly drawn)
13 | – | inactive | – | inactive | – | Cc1ncsc1-c1ccc(CNC(=O)C2C[C@H](O)CN2C(=O)[C@@H](NC(=O)CCCCCNP(=O)(O)OP(=O)(O)OC[C@H]2O[C@@H](n3cnc4c(=O)[nH]c(N)nc43)[C@H](O)[C@@H]2O)C(C)(C)C)cc1 (stereo partly drawn)
14 | – | Active | inactive | inactive | – | Cc1ncsc1-c1ccc(CNC(=O)C2C[C@H](O)CN2C(=O)[C@@H](NC(=O)CCCCCNP(=O)(O)OP(=O)(O)OC[C@H]2O[C@@H](n3c[n+](Cc4ccccc4)c4c(=O)[nH]c(N)nc43)[C@H](O)[C@@H]2O)C(C)(C)C)cc1 (stereo partly drawn)
15 | inactive | – | – | – | – | Nc1nc2c(c(=O)[nH]1)[n+](Cc1ccc(F)cc1)cn2[C@@H]1O[C@H](COP(=O)(O)NCCCCCC(=O)Nc2cccc3c2CN(C2CCC(=O)NC2=O)C3=O)[C@@H](O)[C@H]1O (stereo partly drawn)
16 | – | Active | inactive | – | – | Nc1nc2c(c(=O)[nH]1)[n+](Cc1ccccc1)cn2[C@@H]1O[C@H](COP(=O)(O)OP(=O)(O)NCCOCCOCCOCCOCCOCCOCCOCCC(=O)Nc2cccc3c2CN(C2CCC(=O)NC2=O)C3=O)[C@@H](O)[C@H]1O (stereo partly drawn)
17 | inactive | – | – | – | – | Nc1nc2c(c(=O)[nH]1)[n+](Cc1ccccc1)cn2[C@@H]1O[C@H](COS(=O)(=O)NC(=O)CCC(=O)NCCCCCC(=O)Nc2cccc3c2CN(C2CCC(=O)NC2=O)C3=O)[C@@H](O)[C@H]1O (stereo partly drawn)
18 | – | Active | inactive | inactive | – | Nc1nc2c(c(=O)[nH]1)[n+](Cc1ccccc1)cn2[C@@H]1O[C@H](COP(=O)(O)OP(=O)(O)NCCOCCOCCOCCC(=O)Nc2cccc3c2CN(C2CCC(=O)NC2=O)C3=O)[C@@H](O)[C@H]1O (stereo partly drawn)
